Sampled rows, rich in hits. Any-hit rate of the full collection: about 1.9%.
Rin1 Abl inh: inhibitors of Rin1-Abl protein binding, primary screen, biochemical, TR-FRET | Tyrosine-protein kinase ABL1 (Homo sapiens) + Ras and Rab interactor 1 (Homo sapiens), … | actives 0.4% (n = 360,000) | inhibition, % at 7.35 µM | AID 588664, 2011; in the data active = inhibition above about 5%, passing the limit was not always enough
UHRF1 MBD2 ctr: UHRF1 methylated DNA binding inhibitors, primary screen, counter-screen for MBD2 inhibitor project, biochemical, TR-FRET, human UHRF1, single concentration. actives 0.75% (n = 370,000). AID 687016, 2013. UHRF1 binding to methylated oligo. E3 ubiquitin-protein ligase UHRF1 (Homo sapiens), Q96T88. inhibition, % at 4.4 µM; in the data active = inhibition above about 21%;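 note: UHRF1 SRA domain binding a hemimethylated CpG hairpin DNA probe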
TDP2 inh: human TDP2 enzyme inhibitors, primary screen, biochemical, epi absorbance, recombinant enzyme | AID 720702, 2013 | inhibition, % at 12.8 µM | actives 0.34% (n = 370,000) | T5PNP hydrolysis, p-nitrophenol absorbance 415 nm | Tyrosyl-DNA phosphodiesterase 2 (Homo sapiens), O95551;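 active = inhibition above the mean of all tested compounds plus 3 SD, set per campaign, cut at about 25% in these data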
Target sequence (O95551 whole entry, looked up): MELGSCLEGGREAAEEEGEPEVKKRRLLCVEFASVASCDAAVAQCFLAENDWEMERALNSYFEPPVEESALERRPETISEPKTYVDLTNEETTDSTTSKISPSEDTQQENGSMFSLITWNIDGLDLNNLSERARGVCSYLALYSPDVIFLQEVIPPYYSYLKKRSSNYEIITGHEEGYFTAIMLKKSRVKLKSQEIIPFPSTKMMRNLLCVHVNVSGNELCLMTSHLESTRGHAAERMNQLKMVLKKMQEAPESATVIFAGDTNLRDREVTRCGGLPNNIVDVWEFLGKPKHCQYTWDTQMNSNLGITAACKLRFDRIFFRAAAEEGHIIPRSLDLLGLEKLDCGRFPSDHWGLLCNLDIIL
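Read-out basis: percent inhibition. System: recombinant human TDP2. Buffer or medium: Mg2+-containing Tris-HCl buffer, pH 7.5. Repeats: single replicate. Timing: reaction 2 h, 37 °C. Benchmarks: high control without enzyme, low control DMSO plus TDP2. Probe or stimulus: 5 mM T5PNP. Doses: 12.8 µM only. Measured by: epi absorbance of p-nitrophenol freed from T5PNP by hydrolysis.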
MBD2 inh: inhibitors of MBD2 binding to methylated DNA, primary screen, biochemical, TR-FRET, DNA-binding domain, human | MBD2 binding to methylated oligonucleotide | inhibition, % at 4.4 µM | actives 0.31% (n = 370,000) | AID 686964, 2013; in the data active = inhibition above about 13%
LEDGF integ inh: blockers of LEDGF/p75-dependent integrase strand transfer – biochemical, TR-FRET, high throughput, primary screen. HIV-1 integrase (with human LEDGF/p75). TR-FRET IN-LEDGF/p75 DNA integration, Eu/Cy5. inhibition, % at 3.7 µM. actives 0.64% (n = 370,000);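 active = inhibition above the screen-wide mean plus 3 SD, cut at about 13% in these data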;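 note: signal is the Cy5 over europium emission ratio at 671 and 618 nm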
TDP2 inh conf: human TDP2 enzyme inhibitors, retest, confirmation, biochemical, epi absorbance, recombinant enzyme | shares compounds with TDP2 inh | absorbance read-out | inhibition, % at 12.8 µM | actives 22% (n = 1,100); in the data active = inhibition above about 25%
IN multimer up: HIV-1 IN multimer formation enhancers, counter-screen for LEDGF/p75 integration inhibitor project, biochemical, TR-FRET; actives 17% (n = 2,000); TR-FRET HIV-1 integrase multimerization; shares compounds with LEDGF integ inh; activation, % at 7.7 µM; in the data active = activation above about 8.9%
TR-FRET interf: TR-FRET optical interference artefacts, confirmation, artefact control for LEDGF/p75-dependent integration inhibitor project, biochemical, HIV-1 IN multimerization; shares compounds with LEDGF integ inh; TR-FRET optical interference counterscreen; inhibition, % at 7.7 µM; 2,000 tested, under 10 active; AID 1053135, 2014;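 active = inhibition above the mean over all tested compounds plus 3 SD, which no compound reached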
LEDGF integ conf: inhibitors of HIV-1 IN-LEDGF/p75 DNA integration, confirmation, biochemical, TR-FRET; shares compounds with LEDGF integ inh; inhibition, % at 3.7 µM; TR-FRET LEDGF/p75-dependent HIV-1 integration; actives 36% (n = 2,000); AID 1053136, 2014; in the data active = inhibition above about 14%
Numbers stand for hits; i = inactive; nt = no result shown.

SMILES	Rin1 Abl inh	UHRF1 MBD2 ctr	TDP2 inh	MBD2 inh	LEDGF integ inh	TDP2 inh conf	IN multimer up	TR-FRET interf	LEDGF integ conf
Cc1cccc(Cn2cc(COC(=O)N3CCOCC3)nn2)c1	nt	i	i	i	i	nt	nt	nt	nt
CC(NC1=CC(=O)c2cccnc2C1=O)C(O)c1ccccc1 (configuration not stated)	i	i	57	i	36	71	i	i	66
O=c1ccc(=O)n(-c2ccccc2)[nH]1	i	i	i	i	i	nt	nt	nt	nt
COc1cc(CCCN2CCNC[C@@H]2Cc2ccccc2)cc(OC)c1OC	i	i	i	i	i	nt	nt	nt	nt
O=C(Nc1ccc2c(c1)OCO2)NC1CCCCN(Cc2cccc(Cl)c2)C1=O (configuration not stated)	nt	i	i	i	i	nt	nt	nt	nt
COc1cc(/C=N/Nc2nncn2/N=C/c2ccc(O)c(OC)c2)ccc1O	i	i	67.3	i	47.9	i	i	i	i
COc1ccc(C2=NN(c3ccccc3)C(=O)/C2=C\c2ccc(O)c(OC)c2)cc1	i	i	46	i	17	i	i	i	i
S=C(Nc1ccc2nsnc2c1)N1CCCC1	i	i	67.3	i	31.6	44.9	i	i	i
C(=N\Nc1nncn1/N=C/c1ccco1)/c1ccco1	i	i	55.1	i	37.1	i	i	i	i
COc1ccccc1Cc1c(-c2ccc(OC)c(OC)c2)nc2ccc(C)cn12	i	i	i	i	i	nt	nt	nt	nt
CN(C)CCCNC(=O)C[C@@H]1CC[C@@H]2[C@H](COc3ccc(NC(=O)c4cccc(F)c4)cc3C(=O)N2C)O1	nt	i	i	i	i	nt	nt	nt	nt
COCCCN=Cc1c(-c2ccccc2)[nH]n(-c2nc3ccccc3s2)c1=O	i	i	i	i	i	nt	nt	nt	nt
COc1cc(-c2[nH]nc3c2C(c2ccoc2)C(C#N)=C(N)O3)cc(OC)c1OC (configuration not stated)	i	i	i	i	i	nt	nt	nt	nt
COc1cc(/C=N\Nc2nncn2N)ccc1OC(C)=O	i	i	57.1	i	58.4	i	i	i	i
O=C1C(Cl)=C(NCCCN2CCOCC2)C(=O)c2ccccc21	i	i	i	i	i	nt	nt	nt	nt
COc1cccc(-c2cc3nc(-c4ccco4)cc(N4CCN(C(C)=O)CC4)n3n2)c1	nt	i	i	i	i	nt	nt	nt	nt
CCOc1cc(/C=C2\C(=O)N(CCC#N)N=C2C)ccc1OCC(N)=O	i	i	77	i	15	i	i	i	i
COc1ccc2c(c1)Cc1sc(NC(C)=O)nc1-2	i	i	49.2	i	14.7	29.3	i	i	26.9
COc1ccc(S[C@]2(C(=O)N3CCN(C(C)=O)CC3)CC(=O)N(S(=O)(=O)c3ccc(F)cc3)[C@@H]2c2ccc(OC)cc2)cc1	nt	i	i	i	i	nt	nt	nt	nt
COC(=O)C[C@@H]1C[C@H]2c3cc(NC(=O)CC4CC4)ccc3O[C@H]2[C@@H](CO)O1	i	i	i	i	i	nt	nt	nt	nt
COc1cc(NS(=O)(=O)c2ccc(NC(=S)NC(=O)/C=C/c3ccco3)cc2)ncn1	i	45	36	i	23	41	i	i	37
Nn1cnnc1N/N=C/c1cc(Br)cc(Br)c1O	i	i	54	i	44	i	i	i	i
COc1ccc(Cc2c(C(C)(C)C)nc3ccc(Cl)cn23)c(C)c1	i	i	i	i	i	nt	nt	nt	nt

From PubChem
